Results: ChEMBL document CHEMBL1123985, “Oral absorption of cephalosporin antibiotics. 1. Synthesis, biological properties, and oral bioavailability of 7-(arylacetamido)-3-chloro cephalosporins in animals” (J Med Chem, 1988)
≈ marks a conversion by molar mass, not a printed value.

How the values were obtained:
Escherichia coli = experiment: Minimum inhibitory concentration against EC14 strain Escherichia coli; format: functional
Klebsiella aerogenes = experiment: Minimum inhibitory concentration against EB17 strain of Enterobacter aerogenes; format: functional
Klebsiella pneumoniae = experiment: Minimum inhibitory concentration against X68 strain of Klebsiella pneumoniae; format: functional
Salmonella = experiment: Minimum inhibitory concentration against X514 strain of Salmonella; format: functional
[1] = Minimum inhibitory concentration against N9 strain of Shigella sonnei; format: functional
[2] = system: Staphylococcus epidermidis; experiment: Minimum inhibitory concentration against 222 strain of Staphylococcus epidermidis; format: functional
[3] = system: Staphylococcus epidermidis; experiment: Minimum inhibitory concentration against Epil strain of Staphylococcus epidermidis; format: functional
Staphylococcus aureus [4] = experiment: Minimum inhibitory concentration against S13E strain of Staphylococcus aureus; format: functional
Staphylococcus aureus [5] = experiment: Minimum inhibitory concentration against V41 strain of Staphylococcus aureus; format: functional
Staphylococcus aureus [6] = experiment: Minimum inhibitory concentration against X1.1 strain of Staphylococcus aureus; format: functional
Streptococcus pyogenes [7] = experiment: Minimum inhibitory concentration against Streptococcus pyogenes C203; format: functional
[8] = Minimum inhibitory concentration against sens CL strain of Haemophilus influenzae; format: functional
[9] = Minimum inhibitory concentration against res 76 strain of Haemophilus influenzae; format: functional
Staphylococcus aureus [10] = experiment: Minimum inhibitory concentration against 3055 strain of Staphylococcus aureus
Streptococcus pyogenes [11] = experiment: Minimum inhibitory concentration against C203 strain of Streptococcus pyogenes
Streptococcus pneumoniae [12] = experiment: Minimum inhibitory concentration against park strain of Streptococcus pneumoniae
Streptococcus pneumoniae [13] = experiment: Minimum inhibitory concentration against Park strain of Streptococcus pneumoniae
[14] = Oral bioavailability in mouse; format: ADME, organism-based; details: in vivo
In short: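 Male Cox mice given water and liquid diet overnight; 20 mg/kg in saline (2 mg/mL) sc or orally; urine from collection cages plus bladder contents over 2 h; activity by agar well assay with Bacillus subtilis ATCC 6633. Bioavailability from percent dose excreted in urine after oral vs parenteral dosing.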

Streptococcus pyogenes [15] = experiment: Minimum inhibitory concentration against C203 strain of Streptococcus pyogenes; remark: listed apart in the source

| SMILES | MIC (Escherichia coli) [µg/mL] | MIC (Klebsiella aerogenes) [µg/mL] | MIC (Klebsiella pneumoniae) [µg/mL] | MIC (Salmonella) [µg/mL] | MIC [1] [µg/mL] | MIC [2] [µg/mL] | MIC [3] [µg/mL] | MIC (Staphylococcus aureus [4]) [µg/mL] | MIC (Staphylococcus aureus [5]) [µg/mL] | MIC (Staphylococcus aureus [6]) [µg/mL] | MIC (Streptococcus pyogenes [7]) [µg/mL] | MIC [8] [µg/mL] | MIC [9] [µg/mL] | MIC (Staphylococcus aureus [10]) [µg/mL] | MIC (Streptococcus pyogenes [11]) [µg/mL] | MIC (Streptococcus pneumoniae [12]) [µg/mL] | MIC (Streptococcus pneumoniae [13]) [µg/mL] | bioavailability [14] [%] | MIC (Streptococcus pyogenes [15]) [µg/mL] |
| --- | --- | --- | --- | --- | --- | --- | --- | --- | --- | --- | --- | --- | --- | --- | --- | --- | --- | --- | --- |
| O=C(Cc1csc2ccc(Cl)cc12)N[C@@H]1C(=O)N2C(C(=O)O)=C(Cl)CS[C@H]12 | 64 (≈ 144 µM) | 128 (≈ 289 µM) | 128 (≈ 289 µM) | 128 (≈ 289 µM) | 128 (≈ 289 µM) | 0.125 (≈ 0.282 µM) | 0.5 (≈ 1.13 µM) | 2 (≈ 4.51 µM) | 2 (≈ 4.51 µM) | 0.03 (≈ 0.0677 µM) | 0.015 (≈ 0.0338 µM) | 1 (≈ 2.26 µM) | 0.25 (≈ 0.564 µM) | 0.06 (≈ 0.135 µM) | 0.03 (≈ 0.0677 µM) | 0.02 (≈ 0.0451 µM) | 0.015 (≈ 0.0338 µM) |  |  |
| O=C(Cc1ccsc1)N[C@@H]1C(=O)N2C(C(=O)O)=C(Cl)CS[C@H]12 | 8 (≈ 22.3 µM) | > 128 | 2 (≈ 5.57 µM) | 1 (≈ 2.79 µM) | 32 (≈ 89.2 µM) | 1 (≈ 2.79 µM) | 4 (≈ 11.1 µM) | 16 (≈ 44.6 µM) | 8 (≈ 22.3 µM) | 0.5 (≈ 1.39 µM) | 0.125 (≈ 0.348 µM) | 1 (≈ 2.79 µM) | 1 (≈ 2.79 µM) |  |  |  | 0.125 (≈ 0.348 µM) | 47 |  |
| COC1=C(C(=O)O)N2C(=O)[C@@H](NC(=O)Cc3csc(N)n3)[C@H]2SC1 | 8 (≈ 21.6 µM) | 32 (≈ 86.4 µM) | 8 (≈ 21.6 µM) | 2 (≈ 5.4 µM) | 32 (≈ 86.4 µM) | 32 (≈ 86.4 µM) | 128 (≈ 346 µM) | > 128 | 32 (≈ 86.4 µM) | 8 (≈ 21.6 µM) | 0.5 (≈ 1.35 µM) | 8 (≈ 21.6 µM) | 8 (≈ 21.6 µM) |  |  |  | 2 (≈ 5.4 µM) | < 5 |  |
| COC1=C(C(=O)O)N2C(=O)[C@@H](NC(=O)COc3ccccc3)[C@H]2SC1 | > 128 | > 128 | > 128 | > 128 | > 128 | 2 (≈ 5.49 µM) | 8 (≈ 22 µM) | 16 (≈ 43.9 µM) | 32 (≈ 87.8 µM) | 2 (≈ 5.49 µM) | 1 (≈ 2.74 µM) | 4 (≈ 11 µM) | 4 (≈ 11 µM) |  |  |  | 1 (≈ 2.74 µM) | 14 |  |
| O=C(Cc1ccc(O)cc1)N[C@@H]1C(=O)N2C(C(=O)O)=C(Cl)CS[C@H]12 | 32 (≈ 86.8 µM) | > 128 | 8 (≈ 21.7 µM) | 8 (≈ 21.7 µM) | 128 (≈ 347 µM) | 2 (≈ 5.42 µM) | 8 (≈ 21.7 µM) | 128 (≈ 347 µM) | 16 (≈ 43.4 µM) | 2 (≈ 5.42 µM) | 0.125 (≈ 0.339 µM) | 2 (≈ 5.42 µM) | 2 (≈ 5.42 µM) |  |  |  | 0.25 (≈ 0.678 µM) | 14 |  |
| O=C(Cc1csc(Cl)n1)N[C@@H]1C(=O)N2C(C(=O)O)=C(Cl)CS[C@H]12 |  | > 128 |  | 8 (≈ 20.3 µM) | 64 (≈ 162 µM) |  |  |  |  |  |  |  |  |  |  |  | 0.5 (≈ 1.27 µM) | 56 |  |
| C=CC1=C(C(=O)O)N2C(=O)[C@@H](NC(=O)COc3ccccc3)[C@H]2SC1 | > 128 | > 128 | > 128 | > 128 | > 128 | 0.5 (≈ 1.39 µM) | 8 (≈ 22.2 µM) | 16 (≈ 44.4 µM) | 16 (≈ 44.4 µM) | 0.25 (≈ 0.694 µM) | 0.125 (≈ 0.347 µM) | 4 (≈ 11.1 µM) | 1 (≈ 2.77 µM) | 0.25 (≈ 0.694 µM) | 0.125 (≈ 0.347 µM) | 0.25 (≈ 0.694 µM) | 0.125 (≈ 0.347 µM) | 36 |  |
| COCC1=C(C(=O)O)N2C(=O)[C@@H](NC(=O)COc3ccccc3)[C@H]2SC1 | > 128 | > 128 | > 128 | > 128 | > 128 | 0.25 (≈ 0.661 µM) | 0.5 (≈ 1.32 µM) | 32 (≈ 84.6 µM) | 0.5 (≈ 1.32 µM) | 0.25 (≈ 0.661 µM) | 0.06 (≈ 0.159 µM) | 2 (≈ 5.29 µM) | 2 (≈ 5.29 µM) |  |  |  | 0.125 (≈ 0.33 µM) | 19 |  |
| O=C(COc1ccccc1)N[C@@H]1C(=O)N2C(C(=O)O)=CCS[C@H]12 | 32 (≈ 95.7 µM) | > 128 | > 128 | > 128 | > 128 | 0.5 (≈ 1.5 µM) | 2 (≈ 5.98 µM) | 16 (≈ 47.9 µM) | 16 (≈ 47.9 µM) | 0.5 (≈ 1.5 µM) | 0.5 (≈ 1.5 µM) | 32 (≈ 95.7 µM) | 8 (≈ 23.9 µM) | 0.5 (≈ 1.5 µM) | 0.25 (≈ 0.748 µM) | 0.25 (≈ 0.748 µM) | 1 (≈ 2.99 µM) | 22 |  |
| C=CC1=C(C(=O)O)N2C(=O)[C@@H](NC(=O)Cc3csc(N)n3)[C@H]2SC1 | 4 (≈ 10.9 µM) | 128 (≈ 349 µM) | 2 (≈ 5.46 µM) | 2 (≈ 5.46 µM) |  | 1 (≈ 2.73 µM) | 8 (≈ 21.8 µM) | 16 (≈ 43.7 µM) | 8 (≈ 21.8 µM) | 1 (≈ 2.73 µM) | 0.125 (≈ 0.341 µM) | 4 (≈ 10.9 µM) | 2 (≈ 5.46 µM) |  |  |  | 0.5 (≈ 1.36 µM) | 25 |  |
| Cc1nc(CC(=O)N[C@@H]2C(=O)N3C(C(=O)O)=C(Cl)CS[C@H]23)cs1 |  | > 128 |  | 4 (≈ 10.7 µM) | 64 (≈ 171 µM) |  |  |  |  |  |  |  |  |  |  |  | 1 (≈ 2.67 µM) | 66 |  |
| O=C(COc1ccc(O)cc1)N[C@@H]1C(=O)N2C(C(=O)O)=C(Cl)CS[C@H]12 | 64 (≈ 166 µM) | > 128 | > 128 | 64 (≈ 166 µM) | 64 (≈ 166 µM) | 1 (≈ 2.6 µM) | 16 (≈ 41.6 µM) | 128 (≈ 333 µM) | 128 (≈ 333 µM) | 0.5 (≈ 1.3 µM) | 0.06 (≈ 0.156 µM) | 2 (≈ 5.2 µM) | 1 (≈ 2.6 µM) |  |  |  | 0.125 (≈ 0.325 µM) | 21 |  |
| O=C(Cc1ccccc1)N[C@@H]1C(=O)N2C(C(=O)O)=CCS[C@H]12 | 8 (≈ 25.1 µM) | 64 (≈ 201 µM) | 4 (≈ 12.6 µM) | 8 (≈ 25.1 µM) | 64 (≈ 201 µM) | 1 (≈ 3.14 µM) | 4 (≈ 12.6 µM) | 32 (≈ 101 µM) | 16 (≈ 50.3 µM) | 1 (≈ 3.14 µM) | 0.25 (≈ 0.785 µM) | 4 (≈ 12.6 µM) | 1 (≈ 3.14 µM) | 1 (≈ 3.14 µM) | 0.25 (≈ 0.785 µM) | 1 (≈ 3.14 µM) | 1 (≈ 3.14 µM) | 12 |  |
| CC1=C(C(=O)O)N2C(=O)[C@@H](NC(=O)[C@H](N)c3ccccc3)[C@H]2SC1 [CEPHALEXIN ANHYDROUS] |  |  |  |  |  |  |  |  |  |  |  |  |  | 1 (≈ 2.88 µM) |  | 4 (≈ 11.5 µM) |  |  | 0.5 (≈ 1.44 µM) |
